Here are results for 37 compounds from ChEMBL document CHEMBL1128471, “Reversible inhibitors of the gastric (H+/K+)-ATPase. 4. Identification of an inhibitor with an intermediate duration of action” (J Med Chem, 1995).

Assay [1] addresses T1, Potassium-transporting ATPase (Sus scrofa) (UniProt P18434+P19156). The assay is described as follows: (§1) Inhibition of K+ -stimulated gastric ATPase activity was measured using lyophilized gastric vesicles at pH 7. Format: tissue-based. Also on record: concentration or dose not given beside the values. The note with it: Stomach; concentration not given here. A digest of the protocol:
(§2)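 K+-stimulated ATPase activity was measured in lyophilized (permeabilized) gastric vesicles at pH 7. The value is an IC50, or percent inhibition at the stated concentration where no IC50 could be determined.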

Assay [2] concerns the target T1, Potassium-transporting ATPase (Sus scrofa). Described as §1. It is filed as tissue-based. The note with it: Stomach; concentration not given here. The gist of the method: as §2
In assay [3] the test system is Canis familiaris. The assay is described as follows: Mean percent peak inhibition of histamine-stimulated gastric acid secretion in the heidenhain pouch dog following a single dose of 1 umol/kg through iv administration. The note with it: Canis lupus familiaris, Stomach. Format: functional.
In assay [4] the test system is Canis familiaris. The assay is described as follows: Mean percent peak inhibition of histamine-stimulated gastric acid secretion in the heidenhain pouch dog following a single dose of 4 umol/kg through oral administration. Format: functional. The note with it: Canis lupus familiaris, Stomach.
Assay [5] deals with Potassium-transporting ATPase (Sus scrofa, UniProt P19156). Described as §1. It is filed as tissue-based, Stomach. The gist of the method: as §2
Chain of Potassium-transporting ATPase (Sus scrofa, UniProt P19156) (P18434 whole entry, the tested form may be a part): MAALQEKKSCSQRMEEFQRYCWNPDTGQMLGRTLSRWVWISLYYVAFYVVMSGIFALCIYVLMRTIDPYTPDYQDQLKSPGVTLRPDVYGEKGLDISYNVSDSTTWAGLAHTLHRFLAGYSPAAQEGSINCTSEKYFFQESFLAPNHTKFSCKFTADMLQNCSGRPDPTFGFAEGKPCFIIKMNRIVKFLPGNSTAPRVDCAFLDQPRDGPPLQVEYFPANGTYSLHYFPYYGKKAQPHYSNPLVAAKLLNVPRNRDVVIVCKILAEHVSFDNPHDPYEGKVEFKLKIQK
Chain of Potassium-transporting ATPase (Sus scrofa, UniProt P19156) (P19156 whole entry, the tested form may be a part): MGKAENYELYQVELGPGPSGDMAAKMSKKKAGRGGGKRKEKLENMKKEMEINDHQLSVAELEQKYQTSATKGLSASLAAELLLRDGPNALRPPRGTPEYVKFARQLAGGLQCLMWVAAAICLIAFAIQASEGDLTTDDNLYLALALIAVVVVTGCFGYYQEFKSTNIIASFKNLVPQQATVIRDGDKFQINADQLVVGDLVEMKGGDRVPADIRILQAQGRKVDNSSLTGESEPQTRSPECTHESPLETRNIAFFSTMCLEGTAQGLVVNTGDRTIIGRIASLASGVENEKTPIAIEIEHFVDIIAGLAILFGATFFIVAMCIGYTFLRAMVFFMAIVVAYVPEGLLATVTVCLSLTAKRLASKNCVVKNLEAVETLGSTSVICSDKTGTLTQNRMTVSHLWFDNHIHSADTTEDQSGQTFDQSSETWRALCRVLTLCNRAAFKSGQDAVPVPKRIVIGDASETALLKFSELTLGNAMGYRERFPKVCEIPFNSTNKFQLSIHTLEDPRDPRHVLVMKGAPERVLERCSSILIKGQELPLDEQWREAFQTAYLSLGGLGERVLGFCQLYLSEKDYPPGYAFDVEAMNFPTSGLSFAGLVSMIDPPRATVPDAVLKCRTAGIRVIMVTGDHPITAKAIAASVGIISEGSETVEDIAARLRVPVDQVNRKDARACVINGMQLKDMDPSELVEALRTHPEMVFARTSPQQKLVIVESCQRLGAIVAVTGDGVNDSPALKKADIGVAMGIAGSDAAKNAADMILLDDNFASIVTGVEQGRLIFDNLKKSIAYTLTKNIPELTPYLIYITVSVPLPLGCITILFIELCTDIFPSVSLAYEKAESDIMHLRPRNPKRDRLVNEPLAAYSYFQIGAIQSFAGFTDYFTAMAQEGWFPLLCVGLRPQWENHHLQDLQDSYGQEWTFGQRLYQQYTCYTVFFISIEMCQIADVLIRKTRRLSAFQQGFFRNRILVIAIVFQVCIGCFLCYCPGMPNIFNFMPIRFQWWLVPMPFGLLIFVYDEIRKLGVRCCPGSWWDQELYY
For assay [6], the target named is T2, Potassium-transporting ATPase (Rattus norvegicus) (UniProt P09626+P18598). The experiment in a line: (§3) Inhibition of pentagastrin-stimulated gastric acid secretion in the anesthetized rat after iv administration. It is filed as functional, organism-based. The note with it: Stomach. The gist of the method: (§4)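 Anesthetized, lumen-perfused rats were given pentagastrin to stimulate gastric acid secretion, and compounds were given iv. The value is an ED50 (µmol/kg iv) with 95% confidence limits, or percent inhibition ± SEM at a single 10 µmol/kg iv dose.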

The subject of assay [7] is Rattus norvegicus. The assay is described as follows: Inhibition of pentagastrin-stimulated gastric acid secretion in the anesthetized rat at a single dose of 10 umol/kg iv; Insoluble. It is filed as functional, organism-based. The note with it: Stomach. A digest of the protocol:
as §4

In assay [8] the target is T1, Potassium-transporting ATPase (Sus scrofa). The experiment in a line: Inhibition of K+ -stimulated gastric ATPase activity was measured using lyophilized gastric vesicles at pH 7 at 100. Format: tissue-based. The note with it: Stomach; concentration not given here. A digest of the protocol:
as §2

The target of assay [9] is T3, Potassium-transporting ATPase (Sus scrofa, UniProt P18434+P19156). The assay is described as follows: Inhibition of K+ -stimulated gastric ATPase activity was measured using lyophilized gastric vesicles at pH 7; Insoluble. It is filed as tissue-based, Stomach.
T3 sequence (P18434 whole entry): as the sequence (P18434 whole entry, the tested form may be a part) above
T3 sequence (P19156 whole entry): as the sequence (P19156 whole entry, the tested form may be a part) above
In assay [10] the target is T1, Potassium-transporting ATPase (Sus scrofa). The assay is described as follows: Inhibition of K+ -stimulated gastric ATPase activity was measured using lyophilized gastric vesicles at pH 7 at 10. Format: tissue-based. The note with it: Stomach; concentration not given here. The gist of the method:
as §2

Assay [11] deals with T2, Potassium-transporting ATPase (Rattus norvegicus). The experiment in a line: Inhibition of pentagastrin-stimulated gastric acid secretion at a single dose of 10 umol/kg. It is filed as functional. The note with it: Stomach. The gist of the method: as §4
The subject of assay [12] is Rattus norvegicus. The experiment in a line: Inhibition of pentagastrin-stimulated gastric acid secretion in the anesthetized rat, ED50 (umol/kg iv) with 95% confidence limits. It is filed as functional. The note with it: Stomach. The gist of the method:
as §4

Assay [13] concerns Rattus norvegicus. Described as §3. Format: functional, Stomach. A digest of the protocol:
as §4

The target in assay [14] is T3, Potassium-transporting ATPase. The description is as §1. Format: tissue-based, Stomach. A digest of the protocol:
as §2

One may read the inhibition as the relative decrease from the control value, in per cent. In [1], `CCCC(=O)c1cnc2c(C)cccc2c1Nc1ccc(Cl)cc1Cl` came in with an inhibition of 31%.

In assay [1], `CCCC(=O)c1cnc2c(OC)cccc2c1Nc1ccc(CO)cc1` yielded an inhibition of 38%.

`CCCC(=O)c1cnc2c(OC)cccc2c1Nc1cc(F)c(O)c(F)c1` came in with an inhibition in assay [1] of 11%.

`CCCC(=O)c1cnc2c(OC)cccc2c1Nc1ccc(O)c(F)c1` returned an inhibition in [1] of 40%.

`CCCC(=O)c1cnc2c(OC)cccc2c1Nc1ccc([N+](=O)[O-])cc1C` gave an inhibition in assay [2] of 17%.

What is called inhibition in vivo is the drop in the measured response relative to a control, in per cent. What is called IC50 is the point on the concentration scale where inhibition reaches its midpoint. Usually ED50 stands for the dose at which the effect has come halfway, by size or by number of responders. `CCCC(=O)c1cnc2c(OC)cccc2c1Nc1c(C)cc(O)cc1C`: the inhibition in vivo at 1 µmol/kg in assay [3] came out at 32%. In [4], this compound showed an inhibition in vivo at 4 µmol/kg of 25%. Also, 0.5 µM corresponded to half-maximal inhibition in assay [5] (IC50). Further, the ED50 in [6] turned out to be 6.4 µmol/kg.

Compound `CCCC(=O)c1cnc2c(C)cccc2c1Nc1ccc(Cl)cc1C` registered an inhibition in assay [1] of 15%.

As for `CCCC(=O)c1cnc2c(OC)cccc2c1Nc1ccccc1CC`, the inhibition in vivo at 1 µmol/kg in assay [3] stood at 77%. The compound further had an inhibition in vivo at 4 µmol/kg in assay [4] of 85%. Further, the IC50 in assay [5] came out at 0.89 µM. Further, in assay [6], the 50% effect level (ED50) was put at a dose of 2.35 µmol/kg.

For `CCCC(=O)c1cnc2c(C(=O)O)cccc2c1Nc1ccccc1C`, the inhibition result in assay [7] is on record as “Insoluble”. The IC50 in [5] came out at 5.9 µM.

`CCCC(=O)c1cnc2cc(CO)ccc2c1Nc1ccccc1C` showed an inhibition in assay [8] of 44%.

As to `CCCC(=O)c1cnc2c(OC)cccc2c1Nc1ccc(F)cc1C`, in assay [3], the inhibition in vivo at 1 µmol/kg was found to be 36%. This compound gave an inhibition in vivo at 4 µmol/kg in assay [4] of 64%. This compound returned an IC50 in [5] of 2.3 µM. Moreover, in [6], it took a dose of 3.9 µmol/kg to reach the 50% effect level (ED50).

As to `CCCC(=O)c1cnc2c(OC)cccc2c1Nc1cc(C)c(O)c(C)c1`, in assay [9], the IC50 result is recorded as “Insoluble”.

On to `CCCC(=O)c1cnc2cc(OC)ccc2c1Nc1ccccc1C`, for which the inhibition in assay [10] was 41%; in assay [11] it was 28%.

`CCCC(=O)c1cnc2c(C)cccc2c1Nc1cc(C)ccc1OC` yielded an inhibition in assay [1] of 56%.

Regarding `CCCC(=O)c1cnc2c(C)cccc2c1Nc1cc(OC)ccc1OC`, the inhibition amounted to 28% in assay [11] and 29% in [1].

For `CCCC(=O)c1cnc2ccc(-c3ccccc3)cc2c1Nc1ccccc1C`, the inhibition in assay [10] was 35%; in assay [7], “Insoluble”.

`CCCC(=O)c1cnc2c(OC)cccc2c1Nc1cc(F)cc(F)c1` registered an inhibition in [1] of 63%.

The compound `CCCC(=O)c1cnc2c(OC)cccc2c1Nc1c(C)cccc1C` came in with an inhibition in vivo at 1 µmol/kg in assay [3] of 62%. The compound also displayed an inhibition in vivo at 4 µmol/kg in assay [4] of 75%. In [5], the IC50 is 1.6 µM. In [6], this compound yielded an ED50 of 5.24 µmol/kg.

For `Cc1ccccc1Nc1c(C(=O)C(C)C)cnc2c(OCCO)cccc12`, the inhibition in vivo at 1 µmol/kg in [3] turned out to be 56%. This compound also had an inhibition in vivo at 4 µmol/kg in assay [4] of 54%. In assay [5], this compound came in with an IC50 of 0.99 µM. Also, the ED50 in [6] worked out at 2.07 µmol/kg.

As for `CCCC(=O)c1cnc2c(OC)cccc2c1Nc1c(C)ccc(O)c1C`, in [3], the inhibition in vivo at 1 µmol/kg is 36%. This compound also came in with an inhibition in assay [1] of 35%. This compound had an ED50 in assay [6] of 5.6 µmol/kg.

`CCCC(=O)c1cnc2c(C(C)O)cccc2c1Nc1ccccc1C` (stereo unspecified) came in with an inhibition in vivo at 1 µmol/kg in [3] of 46%. The inhibition in vivo at 4 µmol/kg in [4] turned out to be 49%. Further, half-maximal inhibition in assay [5] (IC50) was put at 0.37 µM. The same compound returned an ED50 in assay [6] of 3.69 µmol/kg.

`CCC(=O)c1cnc2c(OCCOC)cccc2c1Nc1ccccc1C` returned an inhibition in vivo at 1 µmol/kg in assay [3] of 80%. This compound also showed an inhibition in vivo at 4 µmol/kg in assay [4] of 66%. This compound also had an IC50 in [5] of 0.78 µM. In assay [6], this compound showed an ED50 of 1.92 µmol/kg.

As to `CCCC(=O)c1cnc2c(OC)cccc2c1Nc1ccc(N2CCCC2)cc1C`, the inhibition in [11] came to 0%; in assay [1] it was 5%.

In turn, `CCCC(=O)c1cnc2c(C3CO3)cccc2c1Nc1ccccc1C` (stereo unspecified) came in with an inhibition in vivo at 1 µmol/kg in assay [3] of 53%. The compound further registered an IC50 in assay [5] of 3 µM. The compound further yielded an ED50 in assay [12] of 3.1 µmol/kg.

`CCCC(=O)c1cnc2c(OC)cccc2c1Nc1ccc(O)c(Cl)c1` had an inhibition in assay [1] of 16%.

As to `COCCOc1cccc2c(Nc3ccccc3C)c(C(=O)C(C)C)cnc12`, the inhibition in vivo at 1 µmol/kg in assay [3] is 65%. Moreover, in assay [4], the inhibition in vivo at 4 µmol/kg came to 86%. The compound further yielded an IC50 in assay [5] of 1.4 µM. Further, the ED50 in assay [6] turned out to be 3.61 µmol/kg.

Broadly, the Inhibition is the percentage by which the read-out fell short of the control. Consider `CCC(=O)c1cnc2c(OCCOC)cccc2c1Nc1ccc(F)cc1C`, for which the inhibition in vivo at 1 µmol/kg in [3] turned out to be 36%. The Inhibition in assay [13] was 70%. In assay [4], this compound showed an inhibition in vivo at 4 µmol/kg of 94%. The IC50 in [5] is 2 µM.

With `CCC(=O)c1cnc2c(OCCO)cccc2c1Nc1ccc(F)cc1C`, the inhibition in vivo at 1 µmol/kg in [3] turned out to be 58%. In addition, the inhibition in vivo at 4 µmol/kg in assay [4] is 72%. Besides, the IC50 in assay [5] is 2 µM. For the same compound, it took a dose of 2.85 µmol/kg to reach the 50% effect level in [6] (ED50).

Regarding `CCCC(=O)c1cnc2c(OC)cccc2c1Nc1ccc(OC(=O)C(C)C)cc1C`, in assay [2], the inhibition amounted to 44%. The inhibition in vivo at 4 µmol/kg in assay [4] was found to be 25%.

In assay [2], `CCCC(=O)c1cnc2c(OC)cccc2c1Nc1ccc(OC(C)=O)cc1C` showed an inhibition of 25%. In assay [4], the inhibition in vivo at 4 µmol/kg was found to be 44%.

For the compound `CCCC(=O)c1cnc2c(C)cccc2c1Nc1ccccc1F`, the inhibition amounted to 29% in assay [11] and 53% in assay [1].

On to `CCCC(=O)c1cnc2c(F)cccc2c1Nc1ccc(O)cc1C`, for which, in assay [3], the inhibition in vivo at 1 µmol/kg amounted to 31%. For the same compound, the inhibition in vivo at 4 µmol/kg in [4] worked out at 17%. The same compound displayed a half-maximal inhibitory concentration (IC50) in assay [5] of 0.71 µM. Further, in assay [6], it took a dose of 4.66 µmol/kg to reach the 50% effect level (ED50).

As for `CCCC(=O)c1cnc2c(C3OC3CO)cccc2c1Nc1ccccc1C` (stereo in doubt; 29a), in [14], the IC50 amounted to 3.1 µM.

In assay [3], `CCCC(=O)c1cnc2c(OC)cccc2c1Nc1ccccc1C` returned an inhibition in vivo at 1 µmol/kg of 67%. The same compound showed an inhibition in vivo at 4 µmol/kg in assay [4] of 83%. The same compound yielded an IC50 in assay [5] of 1.7 µM. The compound further showed an ED50 in assay [6] of 2.6 µmol/kg.

`CCCC(=O)c1cnc2c(OC)cccc2c1Nc1ccc(O)c(CN(C)C)c1` showed an inhibition in [1] of 35%.

Consider `CCCC(=O)c1cnc2c(OC)cccc2c1Nc1ccc(O)cc1C`, for which the inhibition in vivo at 1 µmol/kg in [3] turned out to be 76%. In [4], this compound came in with an inhibition in vivo at 4 µmol/kg of 46%. The compound also gave an IC50 in [5] of 0.21 µM. The 50% effect level in assay [6] (ED50) was put at a dose of 1.98 µmol/kg.

Compound `CCCC(=O)c1cnc2c(OCCOC)cccc2c1Nc1ccc(F)cc1C` returned an inhibition in vivo at 1 µmol/kg in assay [3] of 65%. This compound came in with an inhibition in vivo at 4 µmol/kg in [4] of 46%. The compound further yielded an IC50 in assay [5] of 3.5 µM. The compound further showed an ED50 in assay [6] of 2.91 µmol/kg.
